Common to all, as to type: functional, cell-based
The test system of test [1] is KB. Description: Cytotoxicity against human KB cells after 48 hrs by sulforhodamine B assay. An outline of the steps: (§1)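 Cells kept below passage 15 in recommended medium with 10% FBS, gentamycin and amphotericin B, 37 °C, 5% CO₂. Seeded at 1 × 10⁴ cells/well overnight, then given serial two-fold dilutions (100 to 1.6) for 48 h, with untreated controls. Fixed in ice-cold 50% TCA, stained with 0.4% SRB in 1% acetic acid, read at 540 nm. IC₅₀ from dose–response curves of % growth inhibition.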

Test [2] has as its system C-33-A. Description: Cytotoxicity against human C33A cells after 48 hrs by sulforhodamine B assay. The gist of the method:
as §1
In general terms: In SRB staining, fixed cells bind dye roughly in proportion to their protein.

Test [3] concerns NIH3T3. Description: Cytotoxicity against mouse NIH/3T3 cells after 48 hrs by sulforhodamine B assay. The gist of the method:
as §1

Test [4] relates to A549. Description: Cytotoxicity against human A549 cells after 48 hrs by sulforhodamine B assay. The gist of the method: as §1
For test [5], the system named is MCF7. Description: Cytotoxicity against human MCF7 cells after 48 hrs by sulforhodamine B assay. An outline of the steps: as §1
[6] abbreviates: Homo sapiens, KB, 48 h, read-out: IC50.
The mark [7] stands for this setting: Homo sapiens, C-33-A, 48 h, read-out: IC50.
The mark [8] stands for this setting: Homo sapiens, A549, 48 h, read-out: IC50.
Where [9] appears, read: Homo sapiens, MCF7, 48 h, read-out: IC50.
Setting [10] is: Mus musculus, NIH3T3, 48 h, read-out: IC50.

As usually defined, the IC50 is the concentration that gives 50% inhibition. Turning to `CCOC(=O)c1cc2cc(C=O)cc(C(C)CC)c2oc1=O` (configuration not stated), the IC50 is 132 µM in test [1] (setting [6]), 64.3 µM in test [2] (setting [7]) and “Not Active” in test [3] (nih3t3).
On to `CCC(C)c1cc(/C=C/C(=O)c2ccc(Cl)cc2)cc2cc(C(C)=O)c(=O)oc12` (configuration not stated), for which the IC50 result in test [1] (kb), in test [2] (c-33-a), in test [4] (a549), in test [3] (nih3t3) and in test [5] (mcf7) was “Not Active” throughout.
Regarding `CC(=O)c1cc2cc(/C=C/C(=O)c3ccc(C)cc3)c3ccccc3c2oc1=O`, the IC50 result in test [1] (kb), in test [2] (c-33-a), in test [4] (a549), in test [3] (nih3t3) and in test [5] (mcf7) was “Not Active” each time.
For `COC(=O)c1cc2cc(/C=C/C(=O)c3ccc(Cl)cc3)c3ccccc3c2oc1=O`, the IC50 result in test [1] (kb), in test [2] (c-33-a), in test [4] (a549), in test [3] (nih3t3) and in test [5] (mcf7) was “Not Active” throughout.
In the case of `CCOC(=O)c1cc2cc(/C=C/C(=O)c3ccc(C)cc3)c3ccccc3c2oc1=O`, the 50% inhibitory concentration (IC50) entry in test [1] (kb), in test [2] (c-33-a), in test [4] (a549), in test [3] (nih3t3) and in test [5] (mcf7) was “Not Active” each time.
Take `CCC(C)c1cc(C=O)cc2cc(C(=O)OC)c(=O)oc12` (configuration not stated): the IC50 in test [1] (setting [6]) is 146 µM; in test [2] (setting [7]) it was 88 µM; in test [4] (a549) it was “Not Active”; in test [3] (nih3t3), “Not Active”; in test [5] (mcf7), “Not Active”.
As to `CCOC(=O)c1cc2cc(/C=C/C(=O)c3ccccc3)c3ccccc3c2oc1=O`, the 50% inhibitory concentration (IC50) entry in test [1] (kb), in test [2] (c-33-a), in test [4] (a549), in test [3] (nih3t3) and in test [5] (mcf7) was “Not Active” throughout.
On to `COc1cccc2c1C(=O)c1c(O)c3c(c(O)c1C2=O)C[C@@](O)(C(=O)CO)C[C@@H]3O[C@H]1C[C@H](N)[C@H](O)[C@H](C)O1` [DOXORUBICIN], for which the IC50 worked out at 0.22 µM in test [1] (setting [6]), 0.82 µM in test [2] (setting [7]), 0.52 µM in test [4] (setting [8]) and 0.61 µM in test [5] (setting [9]).
As for `COC(=O)c1cc2cc(C=O)c3ccccc3c2oc1=O`, the IC50 in test [1] (setting [6]) is 57.9 µM; in test [2] (setting [7]) it was 30.1 µM; in test [4] (setting [8]) it was 75.7 µM; in test [3] (setting [10]), 66 µM; in test [5] (setting [9]), 61.7 µM.
With `CCOC(=O)c1cc2cc(/C=C/C(=O)c3ccc(C)cc3)cc(C(C)CC)c2oc1=O` (configuration not stated), the concentration for half-maximal inhibition (IC50) was 18 µM in test [1] (setting [6]); 3.59 µM in test [2] (setting [7]); 32.8 µM in test [4] (setting [8]); “Not Active” in test [3] (nih3t3); 81.1 µM in test [5] (setting [9]).
`CCC(C)c1cc(C=O)cc2cc(C(C)=O)c(=O)oc12` (configuration not stated): the concentration for half-maximal inhibition (IC50) was 176 µM in test [1] (setting [6]); 70 µM in test [2] (setting [7]); “Not Active” in test [4] (a549); “Not Active” in test [3] (nih3t3); 141 µM in test [5] (setting [9]).
On to `CC(=O)c1cc2cc(C=O)c3ccccc3c2oc1=O`, for which the IC50 in test [1] (setting [6]) is 109 µM; in test [2] (setting [7]), 72.8 µM; in test [4] (a549), “Not Active”; in test [3] (nih3t3) it was “Not Active”; in test [5] (setting [9]), 147 µM.
Take `CCOC(=O)c1cc2cc(/C=C/C(=O)c3ccc(Cl)cc3)c3ccccc3c2oc1=O`: the IC50 result in test [1] (kb), in test [2] (c-33-a), in test [4] (a549), in test [3] (nih3t3) and in test [5] (mcf7) was “Not Active” throughout.
As to `COC(=O)c1cc2cc(/C=C/C(=O)c3ccccc3)c3ccccc3c2oc1=O`, the IC50 in test [1] (setting [6]) was 90.8 µM; in test [2] (setting [7]), 62.4 µM; in test [4] (a549), “Not Active”; in test [3] (nih3t3), “Not Active”; in test [5] (setting [9]) it was 103 µM.
With `CCOC(=O)c1cc2cc(/C=C/C(=O)c3ccc(Cl)cc3)cc(C(C)CC)c2oc1=O` (configuration not stated), the IC50 in test [1] (setting [6]) came out at 14.3 µM; in test [2] (setting [7]), 4.54 µM; in test [4] (setting [8]), 12.8 µM; in test [3] (setting [10]), 38.4 µM; in test [5] (setting [9]), 11.1 µM.
Regarding `CCOC(=O)c1cc2cc(C=O)c3ccccc3c2oc1=O`, the half-maximal inhibitory concentration (IC50) in test [1] (setting [6]) is 124 µM; in test [2] (setting [7]), 93.5 µM; in test [4] (a549) it was “Not Active”; in test [3] (nih3t3), “Not Active”; in test [5] (setting [9]), 155 µM.
Regarding `CC(=O)c1cc2cc(/C=C/C(=O)c3ccc(Cl)cc3)c3ccccc3c2oc1=O`, the IC50 result in test [1] (kb), in test [2] (c-33-a), in test [4] (a549), in test [3] (nih3t3) and in test [5] (mcf7) was “Not Active” each time.
Regarding `CCOC(=O)c1cc2cc(/C=C/C(=O)c3ccccc3)cc(C(C)CC)c2oc1=O` (configuration not stated), the IC50 is 10.5 µM in test [1] (setting [6]); 8.12 µM in test [2] (setting [7]); 12.9 µM in test [4] (setting [8]); “Not Active” in test [3] (nih3t3); 88.1 µM in test [5] (setting [9]).
For the compound `CC(=O)c1cc2cc(/C=C/C(=O)c3ccccc3)c3ccccc3c2oc1=O`, the IC50 entry in test [1] (kb), in test [2] (c-33-a), in test [4] (a549), in test [3] (nih3t3) and in test [5] (mcf7) was “Not Active” each time.
For the compound `COC(=O)c1cc2cc(/C=C/C(=O)c3ccc(C)cc3)c3ccccc3c2oc1=O`, the IC50 in test [1] (setting [6]) is 70.4 µM; in test [2] (setting [7]), 52 µM; in test [4] (a549), “Not Active”; in test [3] (nih3t3) it was “Not Active”; in test [5] (setting [9]), 118 µM.
On to `CCC(C)c1cc(/C=C/C(=O)c2ccc(Cl)cc2)cc2cc(C(=O)OC)c(=O)oc12` (configuration not stated), for which the concentration for half-maximal inhibition (IC50) in test [1] (setting [6]) is 28.2 µM; in test [2] (setting [7]) it was 5.9 µM; in test [4] (setting [8]), 16.7 µM; in test [3] (setting [10]), 42.4 µM; in test [5] (setting [9]), 10.8 µM.
As for `CCC(C)c1cc(/C=C/C(=O)c2ccccc2)cc2cc(C(=O)OC)c(=O)oc12` (configuration not stated), the IC50 in test [1] (setting [6]) is 13.4 µM; in test [2] (setting [7]) it was 6.28 µM; in test [4] (setting [8]), 10.7 µM; in test [3] (nih3t3), “Not Active”; in test [5] (setting [9]), 11.4 µM.

Source of the values: ChEMBL document CHEMBL1287785, “Synthesis and in vitro evaluation of novel coumarin-chalcone hybrids as potential anticancer agents” (Bioorg Med Chem Lett, 2010).
